The values that follow come from ChEMBL document CHEMBL3351896, “Small Molecule that Reverses Dexamethasone Resistance in T-cell Acute Lymphoblastic Leukemia (T-ALL)” (ACS Med Chem Lett, 2014).

pEC50: −log10 of the molar value. The source made the active and inactive calls. The rule behind the calls is not given here.

Assay [1] deals with CUTLL1. As to the kind of experiment: Induction of PARP1 cleavage in human CUTLL1 cells at 1 uM after 24 hrs by western blotting method. Type of assay: functional, cell-based.
The subject of assay [2] is CUTLL1. The assay can be described thus: Growth inhibition of human CUTLL1 cells with high GR expression levels after 48 hrs by alamar blue assay. The format is functional, cell-based. The essentials:
(§1)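 Human CUTLL1 T-ALL cells engineered to express high (overexpressed) or low (knockdown) glucocorticoid receptor levels. Exposed to compound alone or with 1 μM dexamethasone. Alamar blue growth inhibition read after 48 h.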

The subject of assay [3] is CUTLL1. The assay can be described thus: Growth inhibition of human CUTLL1 cells with low GR expression levels after 48 hrs by alamar blue assay. The format is functional, cell-based. The method in brief:
as §1

Assay [4] in a line: Growth inhibition of human CUTLL1 cells in presence of 1 uM dexamethasone after 48 hrs by alamar blue assay. The format is functional, cell-based. Particulars: CUTLL1, 48 h. The method in brief:
(§2)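 CUTLL1 cells given compound alone or with dexamethasone 1 μM. Growth inhibition measured by alamar blue after 48 h.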

The nature of assay [5]: Growth inhibition of human CUTLL1 cells in absence of 1 uM dexamethasone after 48 hrs by alamar blue assay. Type of assay: functional, cell-based. Particulars: CUTLL1, 48 h. The essentials: as §2
In assay [6] the test system is CUTLL1. As to the kind of experiment: Growth inhibition of human CUTLL1 cells at 12.5 to 50 uM in presence of 1 uM dexamethasone and 1 uM […] and glucocorticoid receptor antagonist RU486 after 24 hrs by alamar blue assay.
In assay [7] the target is T1, Gamma-secretase (Homo sapiens) (UniProt Q96BI3+Q9NZ42+Q8WW43+P49768+Q92542+P49810). The assay can be described thus: Inhibition of gamma secretase in human CUTLL1 cells assessed as effect on NOTCH cleavage level at 100 nM in presence of 1 uM dexamethasone after 24 hrs by Western blotting. Type of assay: cell-based. The essentials: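 Dexamethasone-resistant human T-ALL CUTLL1 cells were treated for 24 h with the gamma-secretase inhibitor at 100 nM together with dexamethasone at 1 μM. Intracellular NOTCH (ICN) protein was then measured by Western blot.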

Assay [8] deals with T1, Gamma-secretase (Homo sapiens). As to the kind of experiment: Inhibition of gamma secretase in human CUTLL1 cells assessed as effect on NOTCH cleavage level at 100 nM after 24 hrs by Western blotting. Type of assay: cell-based.

`C[C@@H]1C[C@H]2[C@@H]3CCC4=CC(=O)C=C[C@]4(C)[C@@]3(F)[C@@H](O)C[C@]2(C)[C@@]1(O)C(=O)CO`: in assay [1], the outcome was inactive. Further, the “growth inhibition (GI)” value in assay [2] was “Active”. In addition, the “growth inhibition (GI)” value in assay [3] was “inactive”.

Turning to `Nc1ncc(-c2ccncc2)c(-c2ccoc2)n1`, the negative-log EC50 (pEC50) in assay [4] and in assay [5] was less than 4.00 each time.

`Nc1ncc(-c2ccccc2)c(C2CC2)n1`: the pEC50 in assay [4] and in assay [5] was less than 4.00 in each case.

Regarding `Nc1ncc(-c2ccncc2-c2ccccc2)c(C2CC2)n1`, the pEC50 in assay [4] and in assay [5] was less than 4.00 in each case.

For the compound `CC(C)c1nc(N)ncc1-c1ccncc1`, the pEC50 in assay [4] and in assay [5] was less than 4.00 each time.

Consider `Nc1ncc(-c2ccnc3ccccc23)c(C2CC2)n1`, for which the pEC50 in assay [4] and in assay [5] was less than 4.00 throughout.

Consider `Cc1nc(N)ncc1-c1ccncc1`, for which the pEC50 in assay [4] and in assay [5] was less than 4.00 each time.

`Nc1ncc(-c2ccccn2)c(C2CC2)n1`: the pEC50 in assay [4] and in assay [5] was less than 4.00 throughout.

With `Nc1ncc(-c2cccnc2)c(C2CC2)n1`, the pEC50 in assay [4] and in assay [5] was less than 4.00 in each case.

As for `Nc1ncc(-c2ccncc2)c(C2CCC2)n1`, the pEC50 in assay [4] and in assay [5] was less than 4.00 throughout.

Consider `Nc1ncc(-c2ccnc(Cl)c2)c(C2CC2)n1`, for which the pEC50 in assay [4] and in assay [5] was less than 4.00 in each case.

Turning to `Nc1ncc(-c2ccncc2)c(-c2ccccc2)n1`, the pEC50 in assay [4] and in assay [5] was less than 4.00 throughout.

For `Cc1ncc(-c2ccncc2)c(C2CC2)n1`, the pEC50 in assay [4] and in assay [5] was less than 4.00 in each case.

On to `Nc1ncc(-c2ccc(F)cc2)c(C2CC2)n1`, for which the pEC50 in assay [4] and in assay [5] was less than 4.00 each time.

With `Nc1ncc(-c2ccnc(-c3ccoc3)c2)c(C2CC2)n1`, the “growth inhibition (GI)” value in assay [6] was “inactive”. For the same compound, the figures for the pEC50 in assay [4] and in assay [5] were 4.80 and less than 4.00, respectively.

Take `COc1ccc(-c2cnc(N)nc2C2CC2)cc1`: the negative logarithm of the EC50 (pEC50) in assay [4] and in assay [5] was less than 4.00 throughout.

With `Nc1ncc(-c2ccnc(F)c2)c(C2CC2)n1`, the pEC50 in assay [4] and in assay [5] was less than 4.00 in each case.

`Nc1ncc(-c2cc(Cl)nc(Cl)c2)c(C2CC2)n1`: the values for the pEC50 in assay [4] and in assay [5] were 5.12 and 5.00, respectively.

`Nc1ncc(-c2ccncc2)cn1`: the pEC50 in assay [4] and in assay [5] was less than 4.00 each time.

`C[C@H](NC(=O)Cc1cc(F)cc(F)c1)C(=O)N[C@H]1N=C(c2ccccc2)c2ccccc2N(C)C1=O`: the inhibition result in assay [7] and in assay [8] was “Active” throughout.

For the compound `Nc1ncc(-c2ccncc2-c2ccoc2)c(C2CC2)n1`, the pEC50 in assay [4] and in assay [5] was 4.55 throughout.

With `C=Cc1cnccc1-c1cnc(N)nc1C1CC1`, the pEC50 in assay [4] was 4.54; in assay [5], 4.52.
